Legend:
[1] = system: NCI-H23; experiment: Growth inhibition of human NCI-H23 cells after 48 hrs by sulforhodamine B assay; assay type: functional; conditions: NCI-H23, 48 h
Outline: (§1)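 NCI screen panel. Five 10-fold concentrations from 10^-4 to 10^-8 M. Exposure for the last 48 h of a 72 h incubation. Growth estimated by sulforhodamine B protein assay. GI50 is the concentration giving 50% growth inhibition. Where that level was not reached or was exceeded, the value is given as above or below the highest or lowest concentration tested.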

[2] = system: UACC-257; experiment: Growth inhibition of human UACC257 cells after 48 hrs by sulforhodamine B assay; assay type: functional; conditions: UACC-257, 48 h
Outline: (§2)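 NCI in vitro panel screen. Compounds tested at five 10-fold dilutions, 10^-4 to 10^-8 M. Cells in 96-well plates were exposed for the last 48 h of a 72 h incubation. Viability/growth was read by sulforhodamine B protein assay. GI50 is the concentration giving 50% growth inhibition. Values beyond the tested range are reported as greater or less than the maximum or minimum concentration.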

[3] = system: SNB-75; experiment: Growth inhibition of human SNB75 cells after 48 hrs by sulforhodamine B assay; assay type: functional; conditions: SNB-75, 48 h; outline: as §2
[4] = system: KM12; experiment: Growth inhibition of human KM12 cells after 48 hrs by sulforhodamine B assay; assay type: functional; conditions: KM12, 48 h; outline: as §1
[5] = system: MOLT-4; experiment: Growth inhibition of human MOLT4 cells after 48 hrs by sulforhodamine B assay; assay type: functional; conditions: MOLT-4, 48 h; outline: as §1
[6] = system: BT-549; experiment: Growth inhibition of human BT549 cells after 48 hrs by sulforhodamine B assay; assay type: functional; conditions: BT-549, 48 h; outline: as §1
[7] = system: T47D; experiment: Growth inhibition of human T47D cells after 48 hrs by sulforhodamine B assay; assay type: functional; outline: as §2
[8] = system: MDA-MB-231; experiment: Growth inhibition of human MDA-MB-231 cells after 48 hrs by sulforhodamine B assay; assay type: functional; conditions: MDA-MB-231, 48 h; outline: as §1
[9] = system: LOX IMVI; experiment: Growth inhibition of human LOXIMVI cells after 48 hrs by sulforhodamine B assay; assay type: functional; outline: as §1
[10] = system: SK-OV-3; experiment: Growth inhibition of human SKOV3 cells after 48 hrs by sulforhodamine B assay; assay type: functional; conditions: SK-OV-3, 48 h; outline: as §1
[11] = system: Malme-3M; experiment: Growth inhibition of human MALME-3M cells after 48 hrs by sulforhodamine B assay; assay type: functional; outline: as §1
[12] = system: UO-31; experiment: Growth inhibition of human UO31 cells after 48 hrs by sulforhodamine B assay; assay type: functional; conditions: UO-31, 48 h; outline: as §2
[13] = system: HCT-116; experiment: Growth inhibition of human HCT116 cells after 48 hrs by sulforhodamine B assay; assay type: functional; conditions: HCT-116, 48 h; outline: as §1
[14] = system: A549; experiment: Growth inhibition of human A549 cells after 48 hrs by sulforhodamine B assay; assay type: functional; conditions: A549, 48 h; outline: as §1
[15] = system: SK-MEL-5; experiment: Growth inhibition of human SK-MEL-5 cells after 48 hrs by sulforhodamine B assay; assay type: functional; conditions: SK-MEL-5, 48 h; outline: as §1
[16] = system: HT-29; experiment: Growth inhibition of human HT-29 cells after 48 hrs by sulforhodamine B assay; assay type: functional; conditions: HT-29, 48 h; outline: as §1
[17] = system: HL-60(TB); experiment: Growth inhibition of human HL-60(TB) cells after 48 hrs by sulforhodamine B assay; assay type: functional; conditions: HL-60, 48 h
Outline: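 NCI 60-cell-line screen protocol: cells exposed to compound at five 10-fold dilutions from 10^-4 to 10^-8 M for the last 48 h of a 72 h incubation. Sulforhodamine B protein assay estimated viability/growth. GI50 (50% growth inhibition) derived; where not reached or exceeded, reported as greater or less than the highest or lowest concentration tested.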

[18] = Growth inhibition of human […] cells after 48 hrs by sulforhodamine B assay; assay type: functional; outline: as §1
[19] = system: OVCAR-4; experiment: Growth inhibition of human OVCAR4 cells after 48 hrs by sulforhodamine B assay; assay type: functional; conditions: OVCAR-4, 48 h; outline: as §1
[20] = system: IGROV-1; experiment: Growth inhibition of human IGROV1 cells after 48 hrs by sulforhodamine B assay; assay type: functional; conditions: IGROV-1, 48 h; outline: as §1
[21] = system: NCI-H322M; experiment: Growth inhibition of human NCI-H322M cells after 48 hrs by sulforhodamine B assay; assay type: functional; outline: as §1
[22] = system: K562; experiment: Growth inhibition of human K562 cells after 48 hrs by sulforhodamine B assay; assay type: functional; conditions: K562, 48 h; outline: as §1
[23] = system: SN12C; experiment: Growth inhibition of human SN12C cells after 48 hrs by sulforhodamine B assay; assay type: functional; outline: as §2
[24] = system: NCI-H460; experiment: Growth inhibition of human NCI-H460 cells after 48 hrs by sulforhodamine B assay; assay type: functional; conditions: NCI-H460, 48 h; outline: as §1
[25] = system: 786-0; experiment: Growth inhibition of human 786-0 cells after 48 hrs by sulforhodamine B assay; assay type: functional; conditions: 786-0, 48 h; outline: as §1
[26] = system: UACC-62; experiment: Growth inhibition of human UACC62 cells after 48 hrs by sulforhodamine B assay; assay type: functional; conditions: UACC-62, 48 h; outline: as §2
[27] = system: PC-3; experiment: Growth inhibition of human PC3 cells after 48 hrs by sulforhodamine B assay; assay type: functional; conditions: PC-3, 48 h; outline: as §1
[28] = system: MDA-MB-435; experiment: Growth inhibition of human MDA-MB-435 cells after 48 hrs by sulforhodamine B assay; assay type: functional; conditions: MDA-MB-435, 48 h; outline: as §1
[29] = system: HOP-62; experiment: Growth inhibition of human HOP62 cells after 48 hrs by sulforhodamine B assay; assay type: functional; conditions: HOP-62, 48 h; outline: as §1
[30] = system: HCT-15; experiment: Growth inhibition of human HCT15 cells after 48 hrs by sulforhodamine B assay; assay type: functional; conditions: HCT-15, 48 h; outline: as §1
[31] = system: OVCAR-8; experiment: Growth inhibition of human OVCAR8 cells after 48 hrs by sulforhodamine B assay; assay type: functional; conditions: OVCAR-8, 48 h; outline: as §1
[32] = system: OVCAR-3; experiment: Growth inhibition of human OVCAR-3 cells after 48 hrs by sulforhodamine B assay; assay type: functional; conditions: OVCAR-3, 48 h; outline: as §1
[33] = system: SNB-19; experiment: Growth inhibition of human SNB19 cells after 48 hrs by sulforhodamine B assay; assay type: functional; conditions: SNB-19, 48 h; outline: as §2
[34] = system: RXF 393; experiment: Growth inhibition of human RXF393 cells after 48 hrs by sulforhodamine B assay; assay type: functional; conditions: RXF 393, 48 h; outline: as §1
[35] = system: SK-MEL-2; experiment: Growth inhibition of human SK-MEL-2 cells after 48 hrs by sulforhodamine B assay; assay type: functional; conditions: SK-MEL-2, 48 h; outline: as §1
[36] = system: M14; experiment: Growth inhibition of human M14 cells after 48 hrs by sulforhodamine B assay; assay type: functional; conditions: M14, 48 h; outline: as §1
[37] = system: COLO 205; experiment: Growth inhibition of human COLO205 cells after 48 hrs by sulforhodamine B assay; assay type: functional; conditions: COLO 205, 48 h; outline: as §1
[38] = system: SF-268; experiment: Growth inhibition of human SF268 cells after 48 hrs by sulforhodamine B assay; assay type: functional; conditions: SF-268, 48 h; outline: as §1
[39] = system: SR; experiment: Growth inhibition of human SR cells after 48 hrs by sulforhodamine B assay; assay type: functional; outline: as §2
[40] = system: U-251; experiment: Growth inhibition of human U251 cells after 48 hrs by sulforhodamine B assay; assay type: functional; conditions: U-251, 48 h; outline: as §2
[41] = system: EKVX; experiment: Growth inhibition of human EKVX cells after 48 hrs by sulforhodamine B assay; assay type: functional; outline: as §1
[42] = system: NCI/ADR-RES; experiment: Growth inhibition of human NCI/ADR-RES cells after 48 hrs by sulforhodamine B assay; assay type: functional; outline: as §1
[43] = system: CAKI-1; experiment: Growth inhibition of human Caki1 cells after 48 hrs by sulforhodamine B assay; assay type: functional; conditions: CAKI-1, 48 h; outline: as §1
[44] = system: HOP-92; experiment: Growth inhibition of human HOP92 cells after 48 hrs by sulforhodamine B assay; assay type: functional; conditions: HOP-92, 48 h; outline: as §1
[45] = system: ACHN; experiment: Growth inhibition of human ACHN cells after 48 hrs by sulforhodamine B assay; assay type: functional; outline: as §1
[46] = system: MT4; experiment: Antiproliferative activity against human MT4 cells assessed as reduction of growth by MTT assay; assay type: functional, cell-based
Outline: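 MT-4 lymphoblastoid T cells (ATCC) in RPMI 1640 with 10% FCS, penicillin/streptomycin, checked for mycoplasma. 1 × 10⁴ mock-infected cells per well with serial dilutions from a 100 mM DMSO stock. Incubated 4 days at 37 °C, viable cells counted by MTT. IC50 versus untreated controls by linear regression. Mean of three separate experiments.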

[47] = system: SF-295; experiment: Growth inhibition of human SF295 cells after 48 hrs by sulforhodamine B assay; assay type: functional; conditions: SF-295, 48 h; outline: as §1
[48] = system: SW-620; experiment: Growth inhibition of human SW620 cells after 48 hrs by sulforhodamine B assay; assay type: functional; conditions: SW-620, 48 h; outline: as §2
[49] = system: SK-MEL-28; experiment: Growth inhibition of human SK-MEL-28 cells after 48 hrs by sulforhodamine B assay; assay type: functional; conditions: SK-MEL-28, 48 h; outline: as §1
[50] = system: TK-10; experiment: Growth inhibition of human TK10 cells after 48 hrs by sulforhodamine B assay; assay type: functional; conditions: TK-10, 48 h; outline: as §2

In the case of CC(=O)C(=CN1CCN(C(=O)c2ccco2)C1=S)C(C)=O, the GI50 [1] is reported as 16.4 µM, the GI50 [2] is reported as 2.5 µM and the GI50 [3] is reported as 9 µM. The GI50 [4] was 2.8 µM, the GI50 [5] was 8.2 µM and the GI50 [6] was 14 µM. For the same molecule, the GI50 [7] was 3.7 µM, the GI50 [8] was 2.6 µM and the GI50 [9] was 2.1 µM. It also gave a GI50 [10] of 20 µM, a GI50 [11] of 20.7 µM and a GI50 [12] of 2.9 µM. It also gave a GI50 [13] of 4.1 µM, a GI50 [14] of 11.2 µM and a GI50 [15] of 16.6 µM. For the same molecule, the GI50 [16] was 17.1 µM, the GI50 [17] was 5.8 µM and the GI50 [18] was 2.7 µM. The GI50 [19] was 10.6 µM, the GI50 [20] was 3.6 µM and the GI50 [21] was 4.7 µM. It also gave a GI50 [22] of 38.4 µM, a GI50 [23] of 2.6 µM and a GI50 [24] of 1.5 µM. For the same molecule, the GI50 [25] was 5.3 µM, the GI50 [26] was 5.5 µM and the GI50 [27] was 4.8 µM. The GI50 [28] was 12.6 µM, the GI50 [29] was 22 µM and the GI50 [30] was 2.2 µM. The GI50 [31] was 8.2 µM, the GI50 [32] was 11.4 µM and the GI50 [33] was 30.1 µM. The GI50 [34] was 1.8 µM, the GI50 [35] was 3.3 µM and the GI50 [36] was 4 µM. The GI50 [37] was 23.4 µM, the GI50 [38] was 2.6 µM and the GI50 [39] was 2.3 µM. The GI50 [40] was 4.8 µM, the GI50 [41] was 11.2 µM and the GI50 [42] was 23.2 µM. It also gave a GI50 [43] of 5.2 µM, a GI50 [44] of 11.7 µM and a GI50 [45] of 2.9 µM. It also gave an IC50 [46] of 4 µM, a GI50 [47] of 21.7 µM and a GI50 [48] of 14.6 µM. The GI50 [49] was 3.9 µM and the GI50 [50] was 4.2 µM.
